Activity calls are given as the source filed them. The rule behind the calls is not given here.
Assays:
[1] = test system: Human immunodeficiency virus 1; experiment: Antiviral activity against HIV1 infected in TNFalpha-stimulated human U1 cells assessed as inhibition of viral replication after 72 hrs; format: functional, organism-based; conditions: for EC50: Human immunodeficiency virus 1, U1, 72 h
How it was run: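 U1 cells (50,000/ml, RPMI/10% FCS) were induced with 5 ng/ml TNF-α and given compound at the same time over a six-point range from 0 to 11.9 or 25.1 μM, for 3 days. Supernatant reverse transcriptase activity was read. Cell toxicity was by MTS reduction (formazan at 492 nm) relative to untreated cells. Values were interpolated between bracketing points.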

[2] = test system: Human immunodeficiency virus 1; experiment: Inhibition of HIV1 Rev-radiolabeled Rev response element interaction after 10 mins by electrophoretic mobility shift assay
How it was run: (§1)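 A 234-bp RRE RNA was transcribed with [32P]UTP and T7 polymerase, then refolded (80°C 3 min, slow cooling). RRE (0.5 ng) was incubated with bacterial Rev (38 ng) in HEPES-KOH pH 7.8, 200 mM KCl, 4 mM MgCl2, glycerol with compound (up to 100 μM) on ice for 10 min. Complexes were resolved by PAGE and read by phosphorimager.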

[3] = Cytotoxicity against human MT4 cells after 5 days by MTS assay; format: cell-based; conditions: read-out: TC50
How it was run: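 MT-4 T cells were incubated with compound for 5 days. Toxicity was by MTS tetrazolium reduction, with formazan absorbance at 492 nm compared with cells given no compound.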

[4] = test system: HeLa; experiment: Inhibition of HIV1 Rev expressed in human HeLa cells co-expressing firefly luciferase reporter gene assessed as inhibition of firefly luciferase expression after 24 hrs; format: cell-based; conditions: Human immunodeficiency virus 1
How it was run: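 HeLa line with an integrated Rev-dependent Renilla luciferase reporter, plus firefly luciferase and HIV-1 IIIB Rev under Tet-Off control. Doxycycline was removed to induce expression alongside compound at various concentrations. Cells were plated at 2 × 10^4/well in triplicate.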

[5] = Inhibition of HIV1 Rev expressed in african green monkey 5BD.1 cells assessed as inhibition of p24 antigen treated for 16 hrs after washout with medium again readded for 24 hrs by ELISA
[6] = Inhibition of HIV1 Rev expressed in human HeLa cells co-expressing renilla luciferase reporter gene assessed as inhibition of renilla luciferase expression after 24 hrs; format: cell-based; conditions: Human immunodeficiency virus 1, HeLa
How it was run: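 HeLa line with stably integrated Rev-dependent Renilla luciferase reporter (CMV promoter) plus bicistronic firefly luciferase/HIV-1 IIIB rev construct under Tet-Off; doxycycline withdrawn to induce Rev and both luciferases while compound added at various concentrations.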

[7] = Cytotoxicity against african green monkey 5BD.1 cells after 2 days by MTS assay; format: cell-based; conditions: chlorocebus aethiops, read-out: TC50
How it was run: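 5BD.1 cells (COS-derived, Rev-dependent Gag-Pol particle producers; 20,000/well) were given compound at 0.1–30 μM for 16 h, then refreshed with compound for 24 h more. Cells were collected at 40 h for the MTS proliferation assay, with formazan read at 492 nm versus untreated cells. TC50 was by curve fit.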

[8] = test system: Human immunodeficiency virus 1; experiment: Inhibition of HIV1 Rev-radiolabeled Rev response element interaction at up to 100 uM after 10 mins by electrophoretic mobility shift assay; how it was run: as §1
[9] = test system: Human immunodeficiency virus 1; experiment: Antiviral activity against HIV1 NL4-3 infected in human SupT1 cells assessed as inhibition of viral growth at 8 uM after 30 days by p24 ELISA; format: functional, organism-based; conditions: SUP-T1
How it was run: (§2)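 SupT1 cells (5 × 10^6) were Polybrene-treated and infected with NL4-3 (50 ng p24 equivalents), then washed. They were cultured in RPMI/10% FCS with compound at fixed levels (0.8 and 8 μM, or 1 and 10 μM) or none. Cultures were split every 3 days with fresh compound-containing medium for 30–31 days. Supernatant p24 was measured by ELISA.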

[10] = test system: Human immunodeficiency virus 1; experiment: Antiviral activity against HIV1 NL4-3 infected in human 293T cells assessed as inhibition of Nef synthesis at 8 uM after 24 hrs by Western blotting
[11] = test system: Human immunodeficiency virus 1; experiment: Antiviral activity against HIV1 NL4-3 infected in human SupT1 cells assessed as inhibition of viral growth at 0.8 uM after 30 days by p24 ELISA; format: functional, organism-based; conditions: SUP-T1; how it was run: as §2
[12] = Inhibition of HIV1 Rev-Rev response element-mediated p24 antigen production expressed in human HEK 293T cells after 72 hrs; conditions: Human immunodeficiency virus 1, HEK-293T
[13] = test system: HEK-293T; experiment: as above; conditions: Human immunodeficiency virus 1
[14] = Inhibition of Mason-Pfizer monkey virus […]constitutive transport element-mediated p24 antigen production expressed in human HEK 293T cells after 72 hrs
[15] = test system: Human immunodeficiency virus 1; experiment: Antiviral activity against HIV1 infected in TNFalpha-stimulated human U1 cells assessed as inhibition of Nef synthesis at 5 uM after 24 hrs by Western blotting; format: functional, organism-based
How it was run: (§3)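 U1 cells carrying integrated provirus were induced with TNF-α and given compound (5 or 10 μM). After 24 h, cells were harvested and analysed by Western blot for p24, Pr55gag and Nef using p24- and Nef-specific monoclonal antibodies.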

[16] = test system: Human immunodeficiency virus 1; experiment: Antiviral activity against HIV1 infected in TNFalpha-stimulated human U1 cells assessed as inhibition of Pr55gag synthesis at 5 uM after 24 hrs by Western blotting; format: functional, organism-based; how it was run: as §3
[17] = test system: Human immunodeficiency virus 1; experiment: Antiviral activity against HIV1 Brazilian isolate 93BR021 infected in PHA-stimulated human PBMC assessed as inhibition of viral replication after 7 days; format: functional, organism-based; conditions: Human immunodeficiency virus 1, Brazilian isolate 93BR021, 168 h
How it was run: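 PHA-stimulated (4 μg/ml, 48–72 h) PBMCs pooled from at least two donors, kept in 20 U/ml IL-2, 5 × 10^4 cells/well. Infected with primary isolate 93BR021 (CCR5-tropic, subtype B) at MOI ≈0.1 with nine compound concentrations, triplicate wells, for 7 days. Supernatant reverse transcriptase activity was read, then cell MTS toxicity. EC50 was interpolated between bracketing points.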

[18] = test system: Human immunodeficiency virus 1; experiment: Antiviral activity against HIV1 NL4-3 infected in human 293T cells assessed as inhibition of p24 synthesis at 8 uM after 24 hrs by Western blotting
[19] = test system: Human immunodeficiency virus 1; experiment: Antiviral activity against HIV1 infected in TNFalpha-stimulated human U1 cells assessed as inhibition of p24 synthesis at 5 uM after 24 hrs by Western blotting; format: functional, organism-based; how it was run: as §3
[20] = test system: U1; experiment: Cytotoxicity against human U1 cells after 3 days by MTS assay; format: cell-based; conditions: u1, 72 h
[21] = test system: Human immunodeficiency virus 1; experiment: Antiviral activity against HIV1 NL4-3 infected in human 293T cells assessed as inhibition of p24 synthesis at 10 uM after 24 hrs by Western blotting
[22] = test system: Human immunodeficiency virus 1; experiment: Antiviral activity against HIV1 infected in TNFalpha-stimulated human U1 cells assessed as inhibition of Nef synthesis at 10 uM after 24 hrs by Western blotting; format: functional, organism-based; how it was run: as §3
[23] = test system: Human immunodeficiency virus 1; experiment: Antiviral activity against HIV1 NL4-3 infected in human SupT1 cells assessed as inhibition of viral growth at 1 uM after 30 days by p24 ELISA; format: functional, organism-based; conditions: SUP-T1; how it was run: as §2
[24] = test system: Human immunodeficiency virus 1; experiment: Antiviral activity against HIV1 NL4-3 infected in human 293T cells assessed as inhibition of Nef synthesis at 10 uM after 24 hrs by Western blotting
[25] = test system: Human immunodeficiency virus 1; experiment: Antiviral activity against HIV1 NL4-3 infected in human SupT1 cells assessed as inhibition of viral growth at 10 uM after 30 days by p24 ELISA; format: functional, organism-based; conditions: SUP-T1; how it was run: as §2
[26] = test system: Human immunodeficiency virus 1; experiment: Antiviral activity against HIV1 infected in TNFalpha-stimulated human U1 cells assessed as inhibition of p24 synthesis at 10 uM after 24 hrs by Western blotting; format: functional, organism-based; how it was run: as §3
[27] = test system: Human immunodeficiency virus 1; experiment: Antiviral activity against HIV1 infected in TNFalpha-stimulated human U1 cells assessed as inhibition of Pr55gag synthesis at 10 uM after 24 hrs by Western blotting; format: functional, organism-based; how it was run: as §3

| Compound | CC50 at 120 h [3] [µM] | TC50 [4] [µM] | EC50 [5] [µM] | EC50 [6] [µM] | CC50 at 48 h [7] [µM] | other results |
| --- | --- | --- | --- | --- | --- | --- |
| O=c1c2ccccc2n2nnc3ccc(NCCCN4CCN(CCCNc5ccc6nnn7c8ccccc8c(=O)c5c67)CC4)c1c32 [TEMACRAZINE] |  |  |  |  |  | EC50 [1]: 2 µM |
| NC[C@@H]1O[C@H](O[C@H]2[C@@H](O)[C@H](O[C@@H]3[C@@H](O)[C@H](N)C[C@H](N)[C@H]3O[C@H]3O[C@H](CN)[C@@H](O)[C@H](O)[C@H]3N)O[C@@H]2CO)[C@H](N)[C@@H](O)[C@@H]1O |  |  |  |  |  | inhibition [2]: Active |
| COC(=O)c1c(N)ncn1-c1ccc(C)cc1 | > 100 | > 41.8 | 22 | 11.2 | > 30 |  |
| COc1cccc(NC(=O)c2cc(Cl)nnc2Cl)c1 | 50 | 18.5 | 4.9 | 8 | > 30 |  |
| Cc1ccc(NC(=O)c2sc(Cl)nc2C(F)(F)F)cc1 | 18 | > 39.5 | 1.9 | 9.73 | 25 |  |
| COc1ccc2nc(C(F)(F)F)c(C#N)c(N)c2c1 | 28 | 17.2 | 2.5 | 2.24 | > 30 | inhibition [8]: inactive; Activity [9]: Active; Activity [10]: inactive; Activity [11]: Active; EC50 [12]: 1.9 µM; inhibition [13]: Dose-dependent effect; Activity [1]: Dose-dependent effect; EC50 [1]: < 0.25 µM; EC50 [14]: > 15 µM; Activity [15]: inactive; Activity [16]: Active; EC50 [17]: 0.63 µM; Activity [18]: Active; Activity [19]: Active; Activity [20]: Toxic |
| CCC(=C/[C@H](C)C/C=C/C(C)=C/[C@@H](C)C(=O)[C@@H](C)[C@H](O)[C@@H](C)C/C(C)=C/C(=O)O)/C=C/[C@@H]1OC(=O)C=C[C@@H]1C [LEPTOMYCIN B] |  | 0.02 |  | 0.00822 |  |  |
| CCc1c(C)nc2sc(C(N)=O)c(N)c2c1C | 32 | > 37.6 | 0.9 | 1.07 | > 30 | inhibition [8]: inactive; Activity [21]: Active; Activity [22]: inactive; EC50 [12]: 3.8 µM; inhibition [13]: Dose-dependent effect; Activity [1]: Dose-dependent effect; EC50 [1]: 0.4 µM; Activity [23]: Active; Activity [24]: inactive; Activity [25]: Active; Activity [26]: Active; EC50 [14]: > 15 µM; EC50 [17]: 0.29 µM; Activity [27]: Active |
| Cc1cn([C@H]2C[C@H](N=[N+]=[N-])[C@@H](CO)O2)c(=O)[nH]c1=O [ZIDOVUDINE] |  |  |  |  |  | EC50 [17]: 2.47 µM |
| Fc1ccc(Nc2ncnc3ccccc23)cc1Cl |  | > 40.8 | 3 | 8.98 | > 30 |  |
| CCOC(=O)c1c(N)ncn1-c1ccccc1 | > 100 | 33 | 30 | 11 | > 30 |  |
| CS(=O)(=O)c1ncc(-c2ccc(Br)cc2)cn1 | 10 | 30.9 | 0.2 | 7.48 | > 30 |  |
| COc1ccc2cc3c(N)n[nH]c3nc2c1 | 20 | 8.41 | 0.9 | 0.48 | > 30 |  |
| CC(=O)Nc1cccc2n[se]nc12 | > 100 | 51.6 | 10 | 8.99 | > 30 |  |
| CCc1c(C(=O)Nc2ccccc2)c(C)nc2sc(C(N)=O)c(N)c12 | > 100 | 7.91 | 3 | 2.42 | > 30 |  |
